In the library only some 2.3% were active in any assay of this set; here they are far more common.
GalR3 antagonist: blocks the human galanin receptor 3 | O60755 | HEK293 GalR3-CNG cAMP membrane potential fluorescence; galR3 body fused to GalR1 C-terminus | inhibition, % at 3 µM | 360,000 tested, 0.44% active | AID 651719;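 active = inhibition above the screen-wide average plus 3 SD, cut at about 13% in these data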;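 also: forskolin and galanin both at EC90 stimulate the cells; cAMP rise reported by CNG channel membrane potential dye signal; 0% = forskolin plus galanin with DMSO and 100% = forskolin alone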
Target sequence (O60755 1-299 limits assumed): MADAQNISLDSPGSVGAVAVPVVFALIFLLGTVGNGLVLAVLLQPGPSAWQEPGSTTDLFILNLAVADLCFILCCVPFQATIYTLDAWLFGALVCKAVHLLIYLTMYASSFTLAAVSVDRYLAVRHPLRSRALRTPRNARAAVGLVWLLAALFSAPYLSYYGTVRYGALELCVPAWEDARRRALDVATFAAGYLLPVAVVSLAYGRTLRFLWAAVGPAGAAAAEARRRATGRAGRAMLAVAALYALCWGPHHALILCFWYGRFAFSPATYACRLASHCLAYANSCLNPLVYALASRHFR
NR2E3 ag-1: activates human photoreceptor nuclear receptor NR2E3; Q9Y5X4; AID 2300; GST-NR2E3/biotin-RetCOR TR-FRET, 1536-well; 320,000 tested, 0.12% active; inhibition of corepressor binding, % at 4.78 µM;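 active = percent inhibition above the cutoff of mean plus 3 SD of all tested compounds, set per screening campaign, cut at about 20% in these data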;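 also: 0% = DMSO wells and 100% = biotin wells as full block of FRET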
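Material: NR2E3–RetCOR corepressor complex / Incubation: Compound–protein incubation for 5 h at 4 °C / Dosing: compound at 4.8 µM, single dose / Detection: time-resolved FRET / Benchmarks: high control biotin, low control 0.6% DMSO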
CHT allo act: allosterically activates the human high affinity choline transporter | 310,000 tested, 0.49% active | AID 488977 | Q9GZV3 | B-score at 10 µM | CHT-expressing cells, membrane potential dye, choline EC20; hits give high values; LV-AA mutant CHT in HEK293 cells;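 active = initial fluorescence not abnormally high and integrated response B-score, plate-corrected, over 3 SD above library mean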
NR2E3 ag-2: agonists of human NR2E3 nuclear receptor. CHO-S Gal4-NCOR/VP16-NR2E3 two-hybrid, luciferase. inhibition of corepressor binding, % at 3.98 µM. 360,000 tested, 0.35% active. AID 602229;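 active = inhibition above the mean of all tested compounds plus 3 SD, cut at about 70% in these data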;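 also: 0% = DMSO with NR2E3 transfected cells and 100% = cells lacking NR2E3 construct; higher means lower luciferase signal from less NR2E3 corepressor binding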
NR2F2 inh: NR2F2 (human) inhibition, primary screen. 370,000 tested, 0.7% active. HEK293T NGFI-A luciferase reporter, luminescence. inhibition, % at 8.6 µM. P24468;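 active = inhibition above a per-plate cutoff, mean inhibition of test wells between control levels plus 3 SD, cut at about 38% in these data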;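 also: cells cotransfected with COUP-TFII expression vector driving the NGFI-A reporter; 0% = median of COUP-TF2 test wells and 100% = reporter-only cells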
Target sequence (P24468 whole entry, looked up): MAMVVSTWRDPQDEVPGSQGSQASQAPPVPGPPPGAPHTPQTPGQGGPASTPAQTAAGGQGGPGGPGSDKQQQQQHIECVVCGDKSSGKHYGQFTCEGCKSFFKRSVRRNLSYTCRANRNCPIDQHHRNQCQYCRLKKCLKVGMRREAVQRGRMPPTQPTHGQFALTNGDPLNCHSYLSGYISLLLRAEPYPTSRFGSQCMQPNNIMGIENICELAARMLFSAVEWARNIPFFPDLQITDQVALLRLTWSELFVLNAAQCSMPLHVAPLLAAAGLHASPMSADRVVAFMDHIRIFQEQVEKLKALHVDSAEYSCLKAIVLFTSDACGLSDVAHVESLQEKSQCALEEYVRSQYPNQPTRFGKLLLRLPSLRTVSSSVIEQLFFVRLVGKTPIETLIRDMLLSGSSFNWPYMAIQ
CHT inh: inhibits the human high affinity choline transporter; Q9GZV3; CHT-expressing cells, membrane potential dye, choline response; hits give low values; B-score at 10 µM; 310,000 tested, 0.86% active; AID 488975;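 active = B-score over 3 SD under the library average, and starting fluorescence ratio not unusually high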;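 also: choline stimulus applied at its EC90 after an EC20 pre-addition; B-score computed on integrated fluorescence ratio after choline addition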
NR2E3 ag conf: confirmation of human NR2E3 agonists; shares compounds with NR2E3 ag-2; CHO-S mammalian two-hybrid NR2E3-NCOR, luciferase luminescence; inhibition, % at 3.98 µM; 2,300 tested, 51% active;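 active = average inhibition above a cutoff equal to the mean inhibition of all tested compounds plus one SD, cut at about 70% in these data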;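 also: 0% = DMSO in NR2E3 cells and 100% = DMSO in cells lacking NR2E3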
VP16 counter: GAL4-VP16 reporter inhibition in NR2E3 agonist counterscreen; AID 624379; inhibition, % at 3.98 µM; 2,300 tested, 29% active; shares compounds with NR2E3 ag-2; CHO-S GAL4-VP16 luciferase reporter, luminescence;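 active = mean inhibition above a cutoff equal to the average over all tested compounds plus one standard deviation, cut at about 70% in these data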;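 also: luciferase from a UAS reporter driven by GAL4-VP16 transactivation; 0% = DMSO with VP16-transfected cells and 100% = DMSO with cells lacking VP16; higher means less reporter light so more repression of VP16 activity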
GalR3 antag conf: GalR3 (human) antagonism, confirmation | shares compounds with GalR3 antagonist | HEK293 GalR3 CNG cAMP biosensor, membrane potential fluorescence; galR3 fused to GalR1 carboxy tail; challenged with forskolin and galanin at EC90 | inhibition, % at 3 µM | 1,600 tested, 59% active | AID 652245;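 active = inhibition above the primary screen's cutoff, the mean inhibition of all screened compounds plus 3 SD, cut at about 13% in these data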;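 also: 0% = forskolin plus galanin and 100% = forskolin alone with DMSO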
HEK-CNG parental: parental cell agonism counter-screen for GalR3 antagonists. shares compounds with GalR3 antagonist. HEK293-CNG parental cells, cAMP membrane potential fluorescence; normalised: DMSO wells 0%, forskolin wells 100%. activation, % at 3 µM. 1,600 tested, 10% active; in the data active = activation above about 1.3%
Gal4-VP16 ctr: counter-screen for COUP-TFII antagonists: inhibitors of VP16. shares compounds with NR2F2 inh. HEK293 Gal4-VP16 luciferase reporter, luminescence. inhibition, % at 8.5 µM. 2,500 tested, 25% active; in the data active = inhibition above about 13%
COUP-TFII conf: confirmation of human COUP-TFII (NR2F2) inhibitors; shares compounds with NR2F2 inh; HEK293 NGFI-A luciferase reporter, luminescence; inhibition, % at 8.5 µM; 2,500 tested, 45% active; AID 687008;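 active = mean inhibition over three repeats above a set limit taken from the earlier primary screen, cut at about 38% in these data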;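 also: 100% = cells given the luciferase reporter alone without the COUP-TF2 vector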
* hit, by the source's call; i = inactive; . = not tested or not shown.

SMILES	GalR3 antagonist	NR2E3 ag-1	CHT allo act	NR2E3 ag-2	NR2F2 inh	CHT inh	NR2E3 ag conf	VP16 counter	Gal4-VP16 ctr	COUP-TFII conf	others
Cc1c(CCCN)c2ccccc2n1Cc1ccccc1	-6	2	i	50	-1	i	-4	4	.	.
COc1ccccc1OCCNS(=O)(=O)c1ccc2oc3ccccc3c2c1	-6	0	i	51	1	i	62	68	.	.
COc1ccc(CNc2ncnc3c2[nH]c2ccccc23)cc1	-8	1	i	57	45*	i	89*	72*	0	35
CC(C)C[C@H]1COc2cccc(F)c2S(=O)(=O)N1Cc1cn(Cc2ccc(F)cc2)nn1	.	.	.	.	-17	.	.	.	.	.
CNC(=O)c1cc(Oc2ccc(NC(=O)Nc3ccc(Cl)c(C(F)(F)F)c3)cc2)ccn1	-8	5	.	92*	72*	.	99*	81*	15*	48*
Cc1ccc(NC(=O)C2CCN(S(=O)(=O)c3ccc(N4CCCC4=O)cc3)CC2)cc1Cl	-4	-4	i	107*	66*	i	99*	91*	2	46*
Cc1nn(C)c(Cl)c1NC(=O)OCc1ccc(Cl)cc1Cl	96*	2	i	67	53*	i	91*	67	4	32	GalR3 antag conf=21*;HEK-CNG parental=0
COc1cc(OC)cc(-c2cc3nc(C)c(CCC(=O)O)c(C)n3n2)c1	4	-3	i	51	89*	i	57	63	89*	97*
c1ccc2c(c1)OCC(CNCC1COc3ccccc3O1)O2 (stereo not given)	-10	0	i	-8	-13	i	.	.	.	.
CC(=O)c1c(C)oc2ccc(N(C(C)=O)S(=O)(=O)c3cccc4cccnc34)cc12	-5	1	i	86*	38*	i	94*	74*	1	29
CC(C)C[C@@H]1NC(=O)[C@H](Cc2ccccc2)N(C)C(=O)[C@H](C)NC(=O)c2ccccc2NC(=O)[C@H](Cc2ccc(O)cc2)N(C)C1=O	1	-1	i	15	28	i	.	.	.	.
COc1cccc(N2CCN(C(=O)c3ccc(CS(=O)Cc4ccc(C)cc4)o3)CC2)c1 (stereo not given)	-7	0	i	-11	5	i	.	.	.	.
COc1ccc(C=NNC(=S)Nc2ccc(F)cc2)cc1OC	2	.	.	9	-19	.	.	.	.	.
COc1cccc(-c2nnc3n2N=C(C(C)(C)C)CS3)c1	-6	3	i	69	45*	i	29	51	27*	41*
C=CCN(C(=O)[C@@H](CCCC)[C@@H](O)c1ccc(C(C)=O)cc1)c1ccccc1	.	.	.	.	-26	.	.	.	.	.
O=C(c1ccc(Br)cc1)N1CCCC(c2nc(-c3cccs3)no2)C1 (stereo not given)	-4	2	i	-22	6	i	.	.	.	.
COc1ccc(CNC(=O)c2cccc3c(-c4cccnc4)coc23)cc1OC	89*	.	.	97*	82*	.	96*	89*	4	75*	GalR3 antag conf=106*;HEK-CNG parental=0
O=C(O)CSCC(=O)Nc1ccc(C2CCCCC2)cc1	-6	1	i	72*	90*	i	61	70	83*	77*
COc1ccccc1CNC(=O)C1CC(c2ccccc2[N+](=O)[O-])=NO1 (stereo not given)	.	0	i	-6	0	i	.	.	.	.	GalR3 antag conf=9;HEK-CNG parental=0
Clc1ncnc2c1oc1ccccc12	-8	-2	i	-159	-48	i	.	.	.	.
Cc1nc(NC(=O)c2ccco2)sc1C(=O)Nc1ccc(Br)cc1	.	7	i	54	.	i	64	22	.	.
CCCc1cc(=O)n2nc(N3CCC(C(=O)N4CCN(c5ccc(OC)cc5)CC4)CC3)sc2n1	14*	0	i	69	56*	i	75*	55	12	64*	GalR3 antag conf=104*;HEK-CNG parental=0
CN(C)c1ccc(CNc2ncnc3sccc23)cc1	0	0	i	99*	66*	i	93*	70	11	52*
Cc1ccc(OCc2nnc(SCc3nc4ccccc4[nH]3)n2Cc2ccco2)cc1	-3	-5	i	49	42*	i	66	65	-3	17
CCOC(=O)N1CCC(NC(=O)C2CCCN(Cc3nc(-c4cccc(C)c4)oc3C)C2)CC1 (stereo not given)	-5	1	i	75*	42*	i	76*	68	-5	26
SMILES	GalR3 antagonist	NR2E3 ag-1	CHT allo act	NR2E3 ag-2	NR2F2 inh	CHT inh	NR2E3 ag conf	VP16 counter	Gal4-VP16 ctr	COUP-TFII conf	others
CCOc1ccc(-c2nc(CSCC(=O)N3CCN(C(=O)c4ccco4)CC3)c(C)o2)cc1	-3	6	i	9	-11	i	.	.	.	.
COc1ccc(CNC(=O)c2ccc(Cl)c(S(=O)(=O)N3CCOCC3)c2)cc1OC	.	1	.	56	.	.	49	52	.	.
CCOC(=O)C1=C(CC)Nc2ccccc2N/C1=N\S(=O)(=O)c1cc(Br)ccc1Br	-6	.	.	57	6	.	88*	58	.	.
COc1ccc(NC(=O)C2Cc3c(-c4ccc5c(c4)OCO5)ccnc3O2)cc1OC (stereo not given)	66*	.	.	84*	66*	.	91*	73*	9	57*	GalR3 antag conf=74*;HEK-CNG parental=0
C(=Cc1cnc2ccccc2n1)c1ccc2c(c1)OCO2	-3	.	.	52	52*	.	37	-3	65*	79*
CNc1nc2c(c(=O)n(C)c(=O)n2C)n1Cc1ccccc1	-8	2	i	56	41*	i	15	28	-3	21

Screening data: PubChem, several laboratories
